Measurements: ChEMBL document CHEMBL4196141, “Improved Antibacterial Activity of the Marine Peptide N6 against Intracellular Salmonella Typhimurium by Conjugating with the Cell-Penetrating Peptide Tat11 via a Cleavable Linker” (J Med Chem, 2018)
Values after ≈ are worked out from the molar mass of the structure shown. Active and inactive are the calls of the source. No cut-off for these calls is given here. Positions of bridges follow the written chain, without caps; N, C: chain ends. Residues, ends and D or L forms follow the SMILES beside them.

Legend:
Salmonella typhimurium [1] = assay: Antibacterial activity against Salmonella typhimurium ATCC 14028 incubated for 16 to 18 hrs at pH 7.2 by broth microdilution method; assay type: functional, Salmonella enterica subsp. enterica serovar Typhimurium; details: Salmonella enterica
Outline: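 Broth microdilution in MH broth. S. Typhimurium ATCC14028 was grown overnight at 37 °C to semi-log phase, pelleted, and diluted to OD600 0.01; final inoculum was 5 × 10^5 CFU/mL. Plates were incubated 16–18 h at 37 °C. MIC is the lowest peptide concentration with no visible growth. Data are in duplicate from at least two independent experiments.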

[2] = Drug internalization in mouse RAW264.7 using FITC-labeled compound at 2 uM pre-incubated for 1 hr with lipid rafts disruptor methyl-beta-cyclodextrin followed by compound addition and subsequent incubation for 2 hrs by flow cytometry; assay type: ADME, cell-based; details: raw264.7, 2 h
Outline: (§1)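 RAW264.7 cells were pretreated 1 h at 37 °C with 3 mM amiloride, 20 µM nocodazole, 6 µg/mL chlorpromazine or 5 mM MβCD. FITC-labeled peptide was then added for 2 h at 37 °C. Extracellular fluorescence was quenched with 0.4% Trypan blue and intracellular fluorescence read by flow cytometry against an untreated control.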

[3] = Drug internalization in mouse RAW264.7 using FITC-labeled compound at 2 uM pre-incubated for 1 hr with clathrin-mediated endocytosis inhibitor chlorpromazine followed by compound addition and subsequent incubation for 2 hrs by flow cytometry; assay type: ADME, cell-based; details: raw264.7, 2 h; outline: as §1
[4] = Drug internalization in mouse RAW264.7 using FITC-labeled compound at 2 uM pre-incubated for 1 hr with macropinocytosis inhibitor amiloride followed by compound addition and subsequent incubation for 2 hrs by flow cytometry; assay type: ADME, cell-based; details: raw264.7, 2 h; outline: as §1
[5] = Drug localisation in cytosol of mouse RAW264.7 using FITC-labeled compound at 5 uM incubated for 2 hrs by confocal microscopy; assay type: ADME, cell-based
Outline: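 RAW264.7 cells were plated for 18 h at 37 °C, then given 5 µM FITC or FITC-labeled peptide for 2 h. Nuclei were stained with Hoechst 33342 and membranes with FM 4-64 (each 5 µg/mL) for 30 min at 37 °C. Cells were PBS-washed and imaged by confocal fluorescence microscopy.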

[6] = Drug internalization in mouse RAW264.7 using FITC-labeled compound at 2 uM pre-incubated for 1 hr with tubulin polymerization inhibitor nocodazole followed by compound addition and subsequent incubation for 2 hrs by flow cytometry; assay type: ADME, cell-based; details: raw264.7, 2 h; outline: as §1
[7] = Drug internalization in mouse RAW264.7 using FITC-labeled compound at 2 uM incubated for 2 hrs at 4 degC by flow cytometry; assay type: ADME, cell-based; details: raw264.7, 2 h
Salmonella typhimurium [8] = assay: Bactericidal activity against 2 hrs-gentamicin pre-exposed Salmonella typhimurium ATCC 14028 assessed as effect on bacterial re-growth at 10 uM measured within 6 hrs; assay type: functional, organism-based; details: Salmonella enterica subsp. enterica serovar Typhimurium
Outline: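 RAW264.7 cells in DMEM/10% FBS were infected with S. Typhimurium ATCC14028 at MOI 10 for 1 h, then given 100 µg/mL gentamicin for 2 h at 37 °C and washed. Cells were treated with 10 µM agent for 1, 3, 6, 9 and 12 h, lysed with 0.1% Triton X-100, and surviving intracellular bacteria were serially diluted and plated for CFU.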

[9] = Induction of hemolysis in mouse RBC at 100 uM incubated for 1 hrs at 37 degC; assay type: cell-based, Erythrocyte; details: red blood cells (erythrocytes), read-out: Activity
Outline: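 Fresh mouse erythrocytes were washed three times in 0.9% NaCl, and an 8% suspension was incubated with peptide (2-fold dilutions, 100 to 0.3125 µM) for 1 h at 37 °C. Released hemoglobin was read at 540 nm. 1% Triton X-100 defined 100% lysis; polymyxin served as positive control and NaCl as negative.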

Salmonella typhimurium [10] = assay: Antibacterial activity against Salmonella typhimurium ATCC 14028 infected in ICR mouse model of peritonitis assessed as mouse survival at 1 umol/kg, ip dosed at 0.5 and 8 hrs post infection and measured daily for 7 days
[11] = Drug uptake in mouse RAW264.7 using FITC-labeled compound at 5 uM incubated for 0.5 hrs by flow cytometry; assay type: ADME, cell-based; details: raw264.7, 0.5 h
Outline: (§2)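 Confluent RAW264.7 cells were resuspended in PBS and incubated at 37 °C with 5 µM FITC-labeled peptide. Samples taken at 0.5 h and 2 h were quenched with 0.4% Trypan blue for extracellular fluorescence. Uptake (percent internalized cells) was read by flow cytometry, with free FITC as negative control.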

Salmonella typhimurium [12] = assay: Antibacterial activity against Salmonella typhimurium ATCC 14028 infected in ICR mouse model of peritonitis assessed as reduction colony forming units in total peritoneal fluids at 1 umol/kg, ip dosed at 2 hrs post infection and measured after 10 hrs post dose; assay type: functional, Salmonella enterica subsp. enterica serovar Typhimurium
Outline: (§3)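 Six-week-old female ICR mice (six per group) received ip S. Typhimurium ATCC14028 (5 × 10^5 CFU, 0.5 mL). Peptide was given ip 2 h post-infection and mice were killed 10 h after treatment. Peritoneum was lavaged with 5 mL ice-cold PBS and total CFU counted. For intracellular CFU, pelleted cells were treated with 100 µg/mL gentamicin for 1 h at 37 °C, washed, lysed and plated. PBS served as negative control, ciprofloxacin as positive.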

[13] = Cytotoxicity in mouse RAW264.7 assessed as cell survival at 100 uM incubated for 8 hrs by MTT assay; assay type: cell-based; details: RAW264.7 cells, read-out: Survival
Outline: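 RAW264.7 cells seeded at 2.5 × 10^4 cells/well, cultured 24 h, then exposed for 8 h to 2-fold dilutions from 100 to 0.625 µM. MTT at 5 mg/mL added for 4 h, formazan dissolved in DMSO, absorbance read at 570 nm. Untreated cells served as control. Samples run in triplicate.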

Salmonella typhimurium [14] = assay: Antibacterial activity against Salmonella typhimurium ATCC 14028 using 1 hr cathepsin B pre-treated compound at pH 5 incubated for 16 to 18 hrs at by broth microdilution method; assay type: functional, Salmonella enterica subsp. enterica serovar Typhimurium; details: Salmonella enterica
Outline: (§4)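 Cathepsin B (bovine spleen, 10 µg/mL) was added for 1 h at 37 °C, and the reaction was stopped with 9 volumes of MHB. MIC was then run by broth microdilution (5 × 10^5 CFU/mL, 16–18 h, 37 °C) in medium adjusted to pH 5.0.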

[15] = Drug uptake in mouse RAW264.7 using FITC-labeled compound at 5 uM incubated for 2 hrs by flow cytometry; assay type: ADME, cell-based; details: raw264.7, 2 h; outline: as §2
Salmonella typhimurium [16] = assay: Antibacterial activity against Salmonella typhimurium ATCC 14028 infected in ICR mouse model of peritonitis assessed as reduction colony forming units in kidney at 1 to 2 umol/kg, ip dosed at 2 hrs post infection and measured after 10 hrs post dose; assay type: functional, Salmonella enterica subsp. enterica serovar Typhimurium
Outline: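 Female ICR mice, six weeks old (six per group), were infected ip with S. Typhimurium ATCC14028 (5 × 10^5 CFU, 0.5 mL). Peptide was given ip at 1, 1.5 or 2 µmol/kg 2 h post-infection. Mice were killed 10 h after treatment, and kidneys and spleens were homogenized in sterile PBS for CFU counts of translocated bacteria. PBS-treated mice served as negative control, ciprofloxacin-treated mice as positive.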

Salmonella typhimurium [17] = assay: Antibacterial activity against Salmonella typhimurium ATCC 14028 infected in ICR mouse model of peritonitis assessed as reduction colony forming units in intracellular fluids at 1 umol/kg, ip dosed at 2 hrs post infection and measured after 10 hrs post dose; assay type: functional, Salmonella enterica subsp. enterica serovar Typhimurium; outline: as §3
Salmonella typhimurium [18] = assay: Antibacterial activity against Salmonella typhimurium ATCC 14028 using 1 hr cathepsin B pre-treated compound followed by incubation for 16 to 18 hrs at pH 5 by broth microdilution method; assay type: functional, Salmonella enterica subsp. enterica serovar Typhimurium; details: Salmonella enterica; outline: as §4

Row | SMILES | MIC (Salmonella typhimurium [1]) [µM] | Drug uptake [2] | Drug uptake [3] | Drug uptake [4] | Drug uptake [5] | Drug uptake [6] | Drug uptake [7] | Activity (Salmonella typhimurium [8]) | hemolysis at 1 h, 100 µM [9] [%] | Activity (Salmonella typhimurium [10]) [%] | Drug uptake [11] [%] | Activity (Salmonella typhimurium [12]) [log10CFU] | viability at 8 h, 100 µM [13] [%] | MIC (Salmonella typhimurium [14]) [µM] | Drug uptake [15] [%] | Activity (Salmonella typhimurium [16]) [log10CFU] | Activity (Salmonella typhimurium [17]) [log10CFU] | MIC (Salmonella typhimurium [18]) [µM]
1 | N=C(N)NCCC[C@H](NC(=O)[C@H](CCCNC(=N)N)NC(=O)[C@H](CCCNC(=N)N)NC(=O)[C@H](CCC(N)=O)NC(=O)[C@H](CCCNC(=N)N)NC(=O)[C@H](CCCNC(=N)N)NC(=O)[C@H](CCCCN)NC(=O)[C@H](CCCCN)NC(=O)[C@H](CCCNC(=N)N)NC(=O)CNC(=O)[C@@H](N)Cc1ccc(O)cc1)C(=O)O | > 82.1 | Not Active | Not Active | Not Active | Active | Active | Not Active | – | – | – | – | – | – | – | – | – | – | –
2 | CC(C)[C@@H]1NC(=O)CNC(=O)[C@H](CC(N)=O)NC(=O)[C@H](CCCNC(=N)N)NC(=O)[C@H](Cc2ccc(O)cc2)NC(=O)[C@H](C(C)C)NC(=O)[C@@H](NC(=O)[C@@H](NC(=O)[C@H](CC(N)=O)NC(=O)[C@H](Cc2c[nH]c3ccccc23)NC(=O)[C@H](C)NC(=O)[C@H](Cc2ccccc2)NC(=O)CN)C(C)C)CSSC[C@@H](C(=O)N[C@@H](Cc2cnc[nH]2)C(=O)N[C@@H](CCCNC(=N)N)C(=O)N[C@@H](CCCNC(=N)N)C(=O)N[C@@H](C)C(=O)N[C@@H](CC(N)=O)C(=O)O)NC(=O)[C@H](C(C)C)NC(=O)[C@H](CCCNC(=N)N)NC1=O (H-GFAWNVCVYRNGVRVCHRRAN-OH; disulfide 7-16) | 0.81 (≈ 2.01 µg/mL) | – | – | – | Not Active | – | – | inactive | 2.06 | 33.4 | 28.7 | 1.01 | 94.6 | 1.62 (≈ 4.01 µg/mL) | 71.9 | 0.6 | 0.43 | 13 (≈ 32.1 µg/mL)
